Active and inactive are the calls of the source. The rule behind the calls is not given here.
How the values were obtained:
[1] = target: T1, Acetylcholine receptor; alpha1/beta1/delta/gamma (Homo sapiens, UniProt P02708+P07510+P11230+Q07001); assay: Agonist activity at human alpha1beta1gammadelta nAChR expressed in human TE671/RD cells assessed as stimulation of 86Rb+ efflux preincubated for 10 mins by liquid scintillation counting; assay type: functional, cell-based
[2] = test system: Mus musculus; assay: Antidepressant activity in BALB/cJ mouse assessed as reduction of immobility time at 5 to 30 mg/kg, ip administered 30 mins before test measured over 6 mins trial by forced swim test; assay type: functional, organism-based
[3] = target: T1, Acetylcholine receptor; alpha1/beta1/delta/gamma; assay: Antagonist activity at human alpha1beta1gammadelta nAChR expressed in human TE671/RD cells assessed as inhibition of 86Rb+ efflux preincubated for 10 mins by liquid scintillation counting; assay type: functional, cell-based
In short: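 Cells loaded with ⁸⁶Rb⁺ were pre-exposed to test drug for 10 min. […] Efflux was normalized to intracellular ⁸⁶Rb⁺ available at that step. Nonspecific efflux came from 100 µM mecamylamine or buffer. Inactivation IC50 was obtained by curve fit.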

[4] = test system: Mus musculus; assay: Antidepressant activity in BALB/cJ mouse assessed as reduction of immobility time at 5 to 30 mg/kg, ip administered 30 mins before test measured over 6 mins trial by post hoc Fisher's LSD test; assay type: functional, organism-based
[5] = target: T2, Neuronal acetylcholine receptor; alpha4/beta2 (Rattus norvegicus, UniProt P09483+P12390); assay: Displacement of [3H]Epibatidine from alpha4beta2 nAChR in rat brain; assay type: tissue-based
[6] = target: T3, Neuronal acetylcholine receptor; alpha4/beta2 (Homo sapiens, UniProt P17787+P43681); assay: Agonist activity at human alpha4beta2 nAChR expressed in human SH-EP1 cells assessed as stimulation of 86Rb+ efflux preincubated for 10 mins by liquid scintillation counting; assay type: functional, cell-based
[7] = target: Neuronal acetylcholine receptor; alpha3/beta2 (Rattus norvegicus, UniProt P04757+P12390); assay: Displacement of [3H]Epibatidine from rat alpha3beta2 nAChR; assay type: protein-complex assay
[8] = test system: Neuronal acetylcholine receptor alpha2/beta4 (Rattus norvegicus); assay: Displacement of [3H]Epibatidine from rat alpha2beta4 nAChR at 10 uM
[9] = target: T3, Neuronal acetylcholine receptor; alpha4/beta2; assay: Antagonist activity at human alpha4beta2 nAChR expressed in human SH-EP1 cells assessed as inhibition of 86Rb+ efflux preincubated for 10 mins by liquid scintillation counting; assay type: functional, cell-based
In short: (§1)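 Cells loaded with ⁸⁶Rb⁺ were pre-exposed to test drug for 10 min. Efflux was normalized to intracellular ⁸⁶Rb⁺ available at that step. Nonspecific efflux came from 100 µM mecamylamine or buffer. Inactivation IC50 was obtained by curve fit.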

[10] = target: Neuronal acetylcholine receptor; alpha4/beta4 (Rattus norvegicus) (UniProt P09483+P12392); assay: Displacement of [3H]Epibatidine from rat alpha4beta4 nAChR at 10 uM; assay type: protein-complex assay
[11] = target: T4, Neuronal acetylcholine receptor; alpha3/beta4 (Homo sapiens, UniProt P30926+P32297); assay: Agonist activity at human alpha3beta4 nAChR expressed in human SH-SY5Y cells assessed as stimulation of 86Rb+ efflux preincubated for 10 mins by liquid scintillation counting; assay type: functional, cell-based
[12] = target: T4, Neuronal acetylcholine receptor; alpha3/beta4; assay: Antagonist activity at human alpha3beta4 nAChR expressed in human SH-SY5Y cells assessed as inhibition of 86Rb+ efflux preincubated for 10 mins by liquid scintillation counting; assay type: functional, cell-based; in short: as §1
[13] = target: Neuronal acetylcholine receptor; alpha3/beta4 (Rattus norvegicus) (UniProt P04757+P12392); assay: Displacement of [3H]Epibatidine from rat alpha3beta4 nAChR at 10 uM; assay type: protein-complex assay
[14] = target: T2, Neuronal acetylcholine receptor; alpha4/beta2; assay: Displacement of [3H]Epibatidine from rat alpha4beta2 nAChR; assay type: protein-complex assay
[15] = Agonist activity at ganglionic nAChR; assay type: functional
[16] = target: T1, Acetylcholine receptor; alpha1/beta1/delta/gamma; assay: Binding affinity to muscle type alpha1beta1gammadelta-nAChR; assay type: protein-complex assay, Muscle tissue
[17] = test system: Mus musculus; assay: Antidepressant activity in BALB/cJ mouse assessed as reduction of immobility time at 1 to 3 mg/kg, ip administered 30 mins before test measured over 6 mins trial by forced swim test; assay type: functional, organism-based
[18] = test system: Mus musculus; assay: Antidepressant activity in BALB/cJ mouse assessed as reduction of immobility time at 20 mg/kg, ip administered 30 mins before test measured over 6 mins trial by forced swim test; assay type: functional, organism-based; design: dose 20 mg/kg
[19] = target: T3, Neuronal acetylcholine receptor; alpha4/beta2; assay: Antagonist activity at human alpha4beta2 nAChR expressed in human SH-EP1 cells assessed as inhibition of 86Rb+ efflux preincubated for 10 mins by liquid scintillation counting relative to control; assay type: functional, cell-based; in short: as §1
[20] = target: T3, Neuronal acetylcholine receptor; alpha4/beta2; assay: Agonist activity at human low-sensitivity alpha4beta2 nAChR expressed in human SH-EP1 cells assessed as stimulation of 86Rb+ efflux preincubated for 10 mins by liquid scintillation counting relative to control; assay type: functional, cell-based
[21] = target: T3, Neuronal acetylcholine receptor; alpha4/beta2; assay: Agonist activity at human high-sensitivity alpha4beta2 nAChR expressed in human SH-EP1 cells assessed as stimulation of 86Rb+ efflux preincubated for 10 mins by liquid scintillation counting relative to control; assay type: functional, cell-based
[22] = target: Neuronal acetylcholine receptor; alpha4/beta4 (Homo sapiens, UniProt P30926+P43681); assay: Binding affinity to alpha4beta4 nAChR; assay type: protein-complex assay
Chain of Neuronal acetylcholine receptor; alpha4/beta4 (P30926 whole entry): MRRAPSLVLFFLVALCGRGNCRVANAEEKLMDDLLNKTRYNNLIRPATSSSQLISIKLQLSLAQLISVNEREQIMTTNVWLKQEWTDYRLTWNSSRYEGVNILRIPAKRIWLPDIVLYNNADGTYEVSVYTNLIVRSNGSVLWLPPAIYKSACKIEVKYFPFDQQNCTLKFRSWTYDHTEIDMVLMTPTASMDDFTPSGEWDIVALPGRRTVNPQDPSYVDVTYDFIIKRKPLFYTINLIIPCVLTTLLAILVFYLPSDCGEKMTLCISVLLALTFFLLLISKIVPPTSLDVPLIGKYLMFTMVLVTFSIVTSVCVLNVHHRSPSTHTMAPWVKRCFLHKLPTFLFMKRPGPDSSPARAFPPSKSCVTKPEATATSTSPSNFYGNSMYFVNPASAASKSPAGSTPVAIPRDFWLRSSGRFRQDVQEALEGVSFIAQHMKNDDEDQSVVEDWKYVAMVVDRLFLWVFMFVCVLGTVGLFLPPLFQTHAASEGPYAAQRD
Chain of Neuronal acetylcholine receptor; alpha4/beta4 (P43681 whole entry): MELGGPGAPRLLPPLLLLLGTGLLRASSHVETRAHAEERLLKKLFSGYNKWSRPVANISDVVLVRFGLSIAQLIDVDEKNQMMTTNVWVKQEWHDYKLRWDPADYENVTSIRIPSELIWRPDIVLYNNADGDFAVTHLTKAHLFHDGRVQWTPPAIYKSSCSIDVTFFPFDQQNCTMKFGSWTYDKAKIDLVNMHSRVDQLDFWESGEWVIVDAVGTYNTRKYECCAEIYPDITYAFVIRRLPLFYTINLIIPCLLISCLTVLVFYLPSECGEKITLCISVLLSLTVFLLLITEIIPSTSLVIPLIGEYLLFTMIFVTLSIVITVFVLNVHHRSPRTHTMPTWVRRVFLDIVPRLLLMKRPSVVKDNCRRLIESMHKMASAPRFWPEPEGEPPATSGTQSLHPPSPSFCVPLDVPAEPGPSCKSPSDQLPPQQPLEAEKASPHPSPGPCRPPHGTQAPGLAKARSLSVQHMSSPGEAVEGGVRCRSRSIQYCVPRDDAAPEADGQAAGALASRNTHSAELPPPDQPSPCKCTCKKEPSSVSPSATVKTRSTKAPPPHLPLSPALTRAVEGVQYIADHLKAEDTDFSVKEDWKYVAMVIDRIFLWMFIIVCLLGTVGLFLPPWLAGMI

T3 sequence (P17787 whole entry): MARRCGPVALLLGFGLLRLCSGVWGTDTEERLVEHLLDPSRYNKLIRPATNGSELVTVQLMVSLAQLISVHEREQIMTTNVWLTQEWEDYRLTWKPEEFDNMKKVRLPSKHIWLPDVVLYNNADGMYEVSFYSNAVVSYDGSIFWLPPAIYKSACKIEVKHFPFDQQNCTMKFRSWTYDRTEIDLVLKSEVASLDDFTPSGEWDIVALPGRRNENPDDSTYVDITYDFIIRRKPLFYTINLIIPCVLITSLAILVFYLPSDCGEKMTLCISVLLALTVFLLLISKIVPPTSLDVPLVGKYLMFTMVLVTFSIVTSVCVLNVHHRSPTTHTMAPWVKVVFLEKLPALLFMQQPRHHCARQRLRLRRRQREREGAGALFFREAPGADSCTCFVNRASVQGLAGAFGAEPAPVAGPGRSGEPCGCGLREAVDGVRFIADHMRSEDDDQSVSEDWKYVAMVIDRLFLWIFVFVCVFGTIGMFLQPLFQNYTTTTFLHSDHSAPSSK
T3 sequence (P43681 whole entry): as the sequence (P43681 whole entry) above
T4 sequence (P30926 whole entry): as the sequence (P30926 whole entry) above
T4 sequence (P32297 whole entry): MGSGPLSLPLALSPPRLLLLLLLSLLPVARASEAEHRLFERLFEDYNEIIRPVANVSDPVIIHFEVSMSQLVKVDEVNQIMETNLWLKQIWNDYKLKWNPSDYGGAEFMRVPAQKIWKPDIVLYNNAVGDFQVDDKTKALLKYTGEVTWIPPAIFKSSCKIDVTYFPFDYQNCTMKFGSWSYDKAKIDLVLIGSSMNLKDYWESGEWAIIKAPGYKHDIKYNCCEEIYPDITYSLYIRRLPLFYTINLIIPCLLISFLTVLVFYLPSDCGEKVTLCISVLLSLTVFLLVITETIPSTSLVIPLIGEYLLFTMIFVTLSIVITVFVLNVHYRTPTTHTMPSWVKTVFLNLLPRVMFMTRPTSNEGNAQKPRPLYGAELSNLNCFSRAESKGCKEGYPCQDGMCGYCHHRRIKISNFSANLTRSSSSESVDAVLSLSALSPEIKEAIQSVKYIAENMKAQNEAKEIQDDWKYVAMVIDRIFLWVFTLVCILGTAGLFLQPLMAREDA
T2 sequence (P09483 whole entry): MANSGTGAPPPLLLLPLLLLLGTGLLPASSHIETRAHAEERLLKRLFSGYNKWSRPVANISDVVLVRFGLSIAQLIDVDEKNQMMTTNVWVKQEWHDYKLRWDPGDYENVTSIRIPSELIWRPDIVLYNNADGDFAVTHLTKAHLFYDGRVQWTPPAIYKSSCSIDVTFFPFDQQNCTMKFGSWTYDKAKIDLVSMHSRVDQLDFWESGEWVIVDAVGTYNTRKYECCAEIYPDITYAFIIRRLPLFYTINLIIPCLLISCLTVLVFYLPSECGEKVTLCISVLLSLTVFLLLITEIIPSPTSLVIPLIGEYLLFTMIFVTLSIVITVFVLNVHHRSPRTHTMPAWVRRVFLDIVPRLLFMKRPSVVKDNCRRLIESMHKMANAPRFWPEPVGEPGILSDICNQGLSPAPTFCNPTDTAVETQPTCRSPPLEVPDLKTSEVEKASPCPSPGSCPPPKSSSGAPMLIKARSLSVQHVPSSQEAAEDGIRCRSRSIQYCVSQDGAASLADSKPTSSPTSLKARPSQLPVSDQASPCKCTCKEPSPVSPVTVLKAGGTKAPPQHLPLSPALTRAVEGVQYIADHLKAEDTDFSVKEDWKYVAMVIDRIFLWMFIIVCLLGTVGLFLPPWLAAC
T2 sequence (P12390 whole entry): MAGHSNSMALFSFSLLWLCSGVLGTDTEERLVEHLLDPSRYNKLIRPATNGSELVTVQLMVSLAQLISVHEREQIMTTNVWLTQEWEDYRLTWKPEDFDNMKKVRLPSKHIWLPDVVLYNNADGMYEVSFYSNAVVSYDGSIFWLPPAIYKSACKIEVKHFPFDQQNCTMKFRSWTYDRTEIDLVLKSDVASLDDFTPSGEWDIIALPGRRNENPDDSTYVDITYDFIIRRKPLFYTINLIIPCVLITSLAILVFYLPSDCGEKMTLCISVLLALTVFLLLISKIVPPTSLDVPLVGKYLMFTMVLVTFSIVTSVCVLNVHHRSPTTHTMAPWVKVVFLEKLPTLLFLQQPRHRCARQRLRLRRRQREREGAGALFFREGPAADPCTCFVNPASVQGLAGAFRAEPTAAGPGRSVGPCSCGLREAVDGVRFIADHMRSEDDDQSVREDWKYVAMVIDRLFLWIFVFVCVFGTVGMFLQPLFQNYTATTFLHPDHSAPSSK
Chain of Neuronal acetylcholine receptor; alpha3/beta2 (P04757 whole entry): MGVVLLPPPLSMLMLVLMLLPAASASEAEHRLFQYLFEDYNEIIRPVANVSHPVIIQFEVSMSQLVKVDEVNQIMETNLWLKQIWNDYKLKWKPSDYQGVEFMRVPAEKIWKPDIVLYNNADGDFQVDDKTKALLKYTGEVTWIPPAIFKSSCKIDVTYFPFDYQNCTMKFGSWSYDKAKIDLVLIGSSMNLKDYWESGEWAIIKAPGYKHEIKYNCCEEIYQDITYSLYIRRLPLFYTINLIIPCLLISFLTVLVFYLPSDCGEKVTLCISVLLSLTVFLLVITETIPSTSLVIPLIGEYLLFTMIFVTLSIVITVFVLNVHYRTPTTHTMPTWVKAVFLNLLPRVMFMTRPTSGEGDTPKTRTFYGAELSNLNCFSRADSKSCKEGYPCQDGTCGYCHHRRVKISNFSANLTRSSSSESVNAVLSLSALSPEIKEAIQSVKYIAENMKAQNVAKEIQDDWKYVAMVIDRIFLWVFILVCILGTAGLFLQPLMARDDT
Chain of Neuronal acetylcholine receptor; alpha3/beta2 (P12390 whole entry): as the sequence (P12390 whole entry) above

Row | Compound | EC50 [1] | IC50 [3] | also measured
1 | FCCCc1cc(-c2cncc(OC[C@@H]3CCN3)c2)on1 | > 1 µM | > 1 µM | Activity [2]: Active; Activity [4]: Active
2 | c1ncc(-c2cc(CCN3CCOCC3)no2)cc1OC[C@@H]1CCCN1 | > 1 µM | > 1 µM | Ki [5]: 0.132 µM; EC50 ([6]; read-out: pEC50 (converted)): > 0.1 µM; EC50 ([6]; sh-ep1, read-out: EC50): > 0.1 µM; Ki [7]: 0.575 µM; inhibition [8]: < 50%; IC50 [9]: > 0.1 µM; inhibition [10]: < 50%; EC50 [11]: > 1 µM; IC50 [12]: > 1 µM; inhibition [13]: < 50%; Ki [14]: 0.032 µM
3 | CN1CCC[C@H]1c1cccnc1 [NICOTINE] | > 1 µM | – | –
4 | c1cncc(OC[C@@H]2CCN2)c1 | – | – | EC50 [15]: 0.8 µM; Ki [16]: 0.314 µM
5 | OCCc1cc(-c2cncc(OC[C@@H]3CCN3)c2)on1 | > 1 µM | > 1 µM | –
6 | CCc1cc(-c2cncc(OC[C@H]3NC[C@@H]4C[C@@H]43)c2)on1 | > 1 µM | > 1 µM | –
7 | CCc1cc(-c2cncc(OC[C@@H]3CCN3)c2)on1 | > 1 µM | > 1 µM | Activity [2]: Active; Activity [17]: Active; Activity [4]: Active
8 | CCNC(=O)OCCc1cc(-c2cncc(OC[C@@H]3CCN3)c2)on1 | > 1 µM | > 1 µM | –
9 | CCNC(=O)OCCc1cc(-c2cncc(OC[C@@H]3CCCN3)c2)on1 | > 1 µM | > 1 µM | –
10 | CN[C@H]1CC[C@@H](c2ccc(Cl)c(Cl)c2)c2ccccc21 | – | – | Activity [18]: Active
11 | c1ncc(-c2cc(CCN3CCOCC3)no2)cc1OC[C@@H]1CCN1 | > 1 µM | > 1 µM | Ki [5]: 0.0263 µM; EC50 ([6]; read-out: pEC50 (converted)): > 0.1 µM; EC50 ([6]; sh-ep1, read-out: EC50): > 0.1 µM; Ki [7]: 0.117 µM; inhibition [8]: < 50%; IC50 [9]: > 0.1 µM; inhibition [10]: < 50%; EC50 [11]: > 1 µM; IC50 [12]: > 1 µM; inhibition [13]: < 50%; Ki [14]: 0.011 µM
12 | CN1CCC[C@H]1COc1cncc(-c2cc(CCO)no2)c1 | > 1 µM | > 1 µM | –
13 | COCCc1cc(-c2cncc(OC[C@@H]3CCN3)c2)on1 | > 1 µM | > 1 µM | –
14 | FC(F)(F)CCc1cc(-c2cncc(OC[C@@H]3CCN3)c2)on1 | > 1 µM | > 1 µM | –
15 | O=C(Nc1ccccc1)OCCc1cc(-c2cncc(OC[C@@H]3CCCN3)c2)on1 | > 1 µM | > 1 µM | –
16 | OCCc1cc(-c2cncc(OC[C@@H]3CCCN3)c2)on1 | > 1 µM | > 1 µM | –
17 | OCCCc1cc(-c2cncc(OC[C@@H]3CCCN3)c2)on1 | > 1 µM | > 1 µM | –
18 | O=C(Nc1ccccc1)OCCc1cc(-c2cncc(OC[C@@H]3CCN3)c2)on1 | > 1 µM | > 1 µM | –
19 | c1cnc2cc3c(cc2n1)[C@@H]1CNC[C@H]3C1 [VARENICLINE] | > 1 µM | – | Imax [19]: 83%; Efficacy [20]: 34%; Efficacy [21]: 106%; Ki [22]: 0.11 µM
20 | OCCc1cc(-c2cncc(OC[C@H]3NC[C@@H]4C[C@@H]43)c2)on1 | > 1 µM | > 1 µM | –
21 | FC(F)CCc1cc(-c2cncc(OC[C@@H]3CCN3)c2)on1 | > 1 µM | > 1 µM | Activity [2]: Active; Activity [4]: Active
